Where a SMILES comes first, the peptide text is derived from it. [ ]: non-standard residue; d: D form. Cha = N[C@@H](CC1CCCCC1)C(=O)O; Nle = CCCC[C@H](N)C(=O)O
How the values were obtained:
[1] = target: T1, C5a anaphylatoxin chemotactic receptor 1 (Homo sapiens) (UniProt P21730); test: Compound was evaluated for its ability to inhibit the binding of […] to polymorphonuclear leukocyte (PMNL) membrane receptor at 1 mM concentration.
T1 sequence (whole entry): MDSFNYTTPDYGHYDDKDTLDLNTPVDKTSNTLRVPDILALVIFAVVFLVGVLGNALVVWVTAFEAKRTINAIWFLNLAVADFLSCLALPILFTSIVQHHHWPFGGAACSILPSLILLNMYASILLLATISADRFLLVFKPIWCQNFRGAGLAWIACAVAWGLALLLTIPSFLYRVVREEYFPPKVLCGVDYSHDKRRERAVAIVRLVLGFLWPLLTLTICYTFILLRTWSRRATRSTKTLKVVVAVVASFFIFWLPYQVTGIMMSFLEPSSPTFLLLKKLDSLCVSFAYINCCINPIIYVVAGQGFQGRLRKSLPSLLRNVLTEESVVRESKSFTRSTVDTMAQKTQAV
Procedure, shortened: (§1)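 Competition for radioiodinated C5a binding to human PMNL membranes, isolated by nitrogen cavitation and Percoll gradient. Tracer made by glucose oxidase-lactoperoxidase iodination and affinity-purified. Buffered balanced salts (pH 7.0), 0.25% gelatin, protease inhibitors, 50–250 pM 125I-C5a, 5–20 μg/mL membranes. 60 min, ambient temperature, filtration. IC50 from linear regression; Ki by Cheng–Prusoff. Single-point lines give percent inhibition at 1 mM peptide.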

[2] = target: T2, C5a anaphylatoxin chemotactic receptor 1 (Homo sapiens, UniProt P21730); test: Ability to inhibit the binding of […] to polymorphonuclear leukocyte (PMNL) membrane receptor; procedure, shortened: as §1
T2 sequence (P21730 whole entry): T1 sequence (whole entry)

[3] = Compound was evaluated for its ability to stimulate polymorphonuclear leukocyte (PMNL) chemokinetic migration; assay type: functional, Homo sapiens
Procedure, shortened: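 Human blood PMNL from density-gradient centrifugation, with hypotonic red-cell lysis and three washes. Cells at 2×10^8/mL in 0.3% agarose, set as 1-μL droplets, chilled 10 min on ice, then overlaid with buffer ± stimulus. Buffer: Earle's salts, 20 mM HEPES pH 7.0, 0.25% gelatin. Run 2 h at 37 °C. Migration from droplet edge, minus buffer control, as % of peak rC5a response. Dose-response dosing.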

Molecule | inhibition [1] [%] | Ki [2] [µM] | Efficacy [3] [%]
CSCC[C@H](NC(=O)[C@H](CC(=O)O)NC(=O)[C@H](CCCCN)NC(=O)[C@H](Cc1c[nH]cn1)NC(C)=O)C(=O)N[C@@H](CCC(N)=O)C(=O)N[C@@H](CC1CCCCC1)C(=O)NCC(=O)N[C@@H](CCCN=C(N)N)C(=O)O (Ac-HKDMQ[Cha]GR-OH) | 30 | – | –
CC(=O)N[C@@H](Cc1c[nH]cn1)C(=O)N[C@@H](CCCCN)C(=O)N[C@@H](CC(=O)O)C(=O)N[C@@H](CC1CCCCC1)C(=O)N[C@@H](CC1CCCCC1)C(=O)N[C@@H](CC(C)C)C(=O)N[C@H](C)C(=O)N[C@@H](CCCN=C(N)N)C(=O)O | – | 2.9 | 57
CC(=O)N[C@@H](Cc1c[nH]cn1)C(=O)N[C@@H](CCCCN)C(=O)N[C@@H](CC(=O)O)C(=O)N[C@@H](CC1CCCCC1)C(=O)N[C@@H](CC1CCCCC1)C(=O)N[C@@H](CC1CCCCC1)C(=O)NCC(=O)N[C@@H](CCCN=C(N)N)C(=O)O (Ac-HKD[Cha][Cha][Cha]GR-OH) | – | 25 | 75
CCCC[C@H](NC(=O)[C@H](CCCC)NC(=O)[C@H](CCCC)NC(=O)[C@H](CC(=O)O)NC(=O)[C@H](CCCCN)NC(=O)[C@H](Cc1c[nH]cn1)NC(C)=O)C(=O)NCC(=O)N[C@@H](CCCN=C(N)N)C(=O)O (Ac-HKD[Nle][Nle][Nle]GR-OH) | – | 210 | –
Ac-HKDMQLGR-OH | – | – | 107
CCC[C@H](NC(=O)[C@H](CC1CCCCC1)NC(=O)[C@H](CC1CCCCC1)NC(=O)[C@H](CC(=O)O)NC(=O)[C@H](CCCCN)NC(=O)[C@H](Cc1c[nH]cn1)NC(C)=O)C(=O)N[C@H](C)C(=O)N[C@@H](CCCN=C(N)N)C(=O)O | – | 5.3 | 55
CC[C@H](C)[C@H](NC(=O)[C@H](CC1CCCCC1)NC(=O)[C@H](CC1CCCCC1)NC(=O)[C@H](CC(=O)O)NC(=O)[C@H](CCCCN)NC(=O)[C@H](Cc1c[nH]cn1)NC(C)=O)C(=O)N[C@H](C)C(=O)N[C@@H](CCCN=C(N)N)C(=O)O | – | 2 | 56
CC(=O)N[C@@H](Cc1c[nH]cn1)C(=O)N[C@@H](CCCCN)C(=O)N[C@@H](CC(=O)O)C(=O)N[C@@H](CC1CCCCC1)C(=O)N[C@@H](CC1CCCCC1)C(=O)N[C@H](C(=O)N[C@H](C)C(=O)N[C@@H](CCCN=C(N)N)C(=O)O)C(C)C | – | 1.6 | 60
CC(=O)N[C@@H](Cc1c[nH]cn1)C(=O)NC(CCCCN)C(=O)N[C@@H](CC(=O)O)C(=O)NC(CC1CCCCC1)C(=O)N[C@H](CC1CCCCC1)C(=O)N[C@@H](CC(C)C)C(=O)N[C@H](C)C(=O)N[C@@H](CCCN=C(N)N)C(=O)O (single isomer, unassigned) | – | 600 | 71
CC(=O)N[C@@H](Cc1c[nH]cn1)C(=O)N[C@@H](CCCCN)C(=O)N[C@@H](CC(=O)O)C(=O)N[C@@H](CC1CCCCC1)C(=O)N[C@@H](CC1CCCCC1)C(=O)N[C@@H](CC1CCCCC1)C(=O)N[C@H](C)C(=O)N[C@@H](CCCN=C(N)N)C(=O)O | – | 10 | 67
CC(=O)N[C@@H](Cc1c[nH]cn1)C(=O)N[C@@H](CCCCN)C(=O)N[C@@H](CC(=O)O)C(=O)N[C@@H](Cc1ccc(O)cc1)C(=O)N[C@@H](Cc1ccc(O)cc1)C(=O)N[C@@H](Cc1ccc(O)cc1)C(=O)N[C@H](C)C(=O)N[C@@H](CCCN=C(N)N)C(=O)O | < 20 | – | –
CC(=O)N[C@@H](Cc1c[nH]cn1)C(=O)N[C@@H](CCCCN)C(=O)N[C@@H](CC(=O)O)C(=O)N[C@@H](Cc1ccccc1)C(=O)N[C@@H](Cc1ccccc1)C(=O)N[C@@H](Cc1ccccc1)C(=O)N[C@H](C)C(=O)N[C@@H](CCCN=C(N)N)C(=O)O | – | 750 | 109
CC(=O)N[C@@H](Cc1c[nH]cn1)C(=O)N[C@@H](CCCCN)C(=O)N[C@@H](CC(=O)O)C(=O)N[C@@H](CC1CCCCC1)C(=O)N[C@H](CC1CCCCC1)C(=O)N[C@@H](CC(C)C)C(=O)N[C@H](C)C(=O)N[C@@H](CCCN=C(N)N)C(=O)O | 26 | – | –
